# Laboratory results as given in ChEMBL document CHEMBL1909619, “Synthesis and Toll-like receptor 4 (TLR4) activity of phosphatidylinositol dimannoside analogues” (J Med Chem, 2011).
# Active and inactive are the calls of the source. No cut-off for these calls is given here.
# Tests used:
# Sf9 [1] = test: Competitive binding affinity at MD1 transfected in Sf9 insect cells after 1 hr by native PAGE in presence of LPS; type: cell-based
# Summary of the method: (§1)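 MD-1 was expressed by baculovirus and purified by Ni-NTA affinity, anion exchange and gel filtration. It was combined with compound and then LPS in 20 mM Hepes pH 7.4/150 mM NaCl. After 1 h at room temperature, the mixture was analysed by native PAGE on a 4–20% gradient gel at pH 8.8.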
# [2] = target: Toll-like receptor 4 (Homo sapiens) (UniProt O00206); test: Partial agonist activity at TLR4 transfected in Sf9 insect cells assessed as inhibition of LPS-mediated sTLR4/MD2 homodimerization after 1 hr by native PAGE; type: functional, cell-based
# Chain of Toll-like receptor 4 (Homo sapiens) (O00206 whole entry, the tested form may be a part): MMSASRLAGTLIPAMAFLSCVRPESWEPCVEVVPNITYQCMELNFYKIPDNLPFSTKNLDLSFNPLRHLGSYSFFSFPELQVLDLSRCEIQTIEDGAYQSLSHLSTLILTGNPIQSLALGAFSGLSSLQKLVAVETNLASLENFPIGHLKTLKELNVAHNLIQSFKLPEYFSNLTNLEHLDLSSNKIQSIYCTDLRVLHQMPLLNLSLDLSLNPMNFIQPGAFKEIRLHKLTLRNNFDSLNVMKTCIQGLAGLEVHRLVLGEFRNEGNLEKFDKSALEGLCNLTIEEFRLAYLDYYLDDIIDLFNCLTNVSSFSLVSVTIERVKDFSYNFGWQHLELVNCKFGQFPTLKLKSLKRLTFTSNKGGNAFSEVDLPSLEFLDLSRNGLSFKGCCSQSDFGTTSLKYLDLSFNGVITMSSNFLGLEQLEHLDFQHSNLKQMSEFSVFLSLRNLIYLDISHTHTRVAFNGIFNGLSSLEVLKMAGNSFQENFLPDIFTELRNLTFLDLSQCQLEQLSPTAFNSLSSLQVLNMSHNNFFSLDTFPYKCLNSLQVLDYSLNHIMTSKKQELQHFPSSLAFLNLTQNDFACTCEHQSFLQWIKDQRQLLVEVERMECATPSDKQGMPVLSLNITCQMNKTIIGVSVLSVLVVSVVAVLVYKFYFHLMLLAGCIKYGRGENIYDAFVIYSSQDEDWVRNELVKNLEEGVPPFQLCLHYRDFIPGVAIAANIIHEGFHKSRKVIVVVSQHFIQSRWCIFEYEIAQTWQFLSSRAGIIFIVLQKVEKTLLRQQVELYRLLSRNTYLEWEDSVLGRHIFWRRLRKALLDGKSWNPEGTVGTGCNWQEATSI
# Summary of the method: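 The sTLR4 ectodomain/MD-2 complex was co-expressed in Hi5 insect cells from baculovirus made in SF9 cells. It was purified by Ni-NTA and Strep-Tactin affinity, tag removal with thrombin, and size exclusion. After 1 h at room temperature, the mixture was resolved by native PAGE on a 4–20% gel at pH 8.8.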
# Sf9 [3] = test: Binding affinity at MD1 transfected in Sf9 insect cells after 1 hr by native PAGE; type: cell-based; summary of the method: as §1
# [4] = target: T1, Toll-like receptor 4 (Mus musculus) (UniProt Q9QUK6); test: Agonist activity at TLR4 in thioglycollate-elicited mouse peritoneal macrophages assessed as induction of IL-6 production in after 18 hrs by ELISA; type: functional
# T1 sequence (whole entry): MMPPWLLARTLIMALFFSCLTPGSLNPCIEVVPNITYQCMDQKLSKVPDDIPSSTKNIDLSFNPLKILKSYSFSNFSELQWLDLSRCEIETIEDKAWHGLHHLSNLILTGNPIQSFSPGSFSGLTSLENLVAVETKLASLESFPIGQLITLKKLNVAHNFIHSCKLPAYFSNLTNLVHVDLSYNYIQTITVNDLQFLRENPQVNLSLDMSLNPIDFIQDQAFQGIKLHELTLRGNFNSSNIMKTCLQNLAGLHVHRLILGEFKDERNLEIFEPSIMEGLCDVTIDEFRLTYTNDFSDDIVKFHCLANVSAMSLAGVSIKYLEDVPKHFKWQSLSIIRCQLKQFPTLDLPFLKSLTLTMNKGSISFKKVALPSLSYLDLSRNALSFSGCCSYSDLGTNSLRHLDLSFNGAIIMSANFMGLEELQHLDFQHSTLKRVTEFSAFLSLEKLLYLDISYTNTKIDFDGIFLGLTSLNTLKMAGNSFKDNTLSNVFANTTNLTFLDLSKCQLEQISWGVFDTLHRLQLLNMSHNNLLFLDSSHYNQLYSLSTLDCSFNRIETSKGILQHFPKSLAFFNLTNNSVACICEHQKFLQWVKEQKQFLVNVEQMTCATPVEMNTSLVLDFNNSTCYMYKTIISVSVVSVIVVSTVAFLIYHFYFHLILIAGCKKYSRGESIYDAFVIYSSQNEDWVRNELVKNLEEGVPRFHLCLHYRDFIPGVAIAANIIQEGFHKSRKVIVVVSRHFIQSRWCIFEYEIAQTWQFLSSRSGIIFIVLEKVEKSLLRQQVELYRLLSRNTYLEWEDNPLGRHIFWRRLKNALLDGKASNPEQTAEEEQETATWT
# Summary of the method: (§2)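 Thioglycollate-elicited mouse peritoneal macrophages were plated at 2×10^5 cells/well in RPMI-1640 with 10% fetal calf serum and penicillin-streptomycin. They were incubated 18 h at 37°C, 5% CO2 with compound, with or without 10 ng/ml LPS. IL-6 in the supernatant was measured by ELISA. Data are representative of at least two replicate experiments, and significance was tested by ANOVA.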
# Toll-like receptor 4 = target: T2, Toll-like receptor 4 (Mus musculus, UniProt Q9QUK6); test: (§3) Inhibition of LPS-induced TLR4 activation in thioglycollate-elicited mouse peritoneal macrophages assessed as inhibition of IL-6 production after 18 hrs by ELISA; summary of the method: as §2
# T2 sequence (Q9QUK6 whole entry): T1 sequence (whole entry)
# [5] = Cytotoxicity against mouse peritoneal macrophages assessed as cell viability by trypan blue exclusion assay; type: cell-based; conditions: peritoneal macrophage cell
# Summary of the method: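 Thioglycollate-elicited mouse peritoneal macrophages were plated at 2×10^5 cells/well in supplemented RPMI-1640. They were exposed to compound, with or without 10 ng/ml LPS, for 18 h at 37°C, 5% CO2. Viability was then scored by trypan blue exclusion.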
# Macrophage = test: Induction of IL-6 production in TLR4-deficient mouse macrophages; type: functional, cell-based
# [6] = target: T1, Toll-like receptor 4 (Mus musculus); test: as §3; summary of the method: as §2
# [7] = target: T1, Toll-like receptor 4 (Mus musculus); test: Enhancement of LPS-induced TLR4 activation in mouse peritoneal macrophages assessed as IL-6 production at 0.6 to 19.2 uM after 18 hrs by ELISA; summary of the method: as §2
Compound,Activity (Sf9 [1]),Activity [2],Activity (Sf9 [3]),Activity [4] [pg/mL],IC50 (Toll-like receptor 4) [µM],Activity [5],Activity (Macrophage),inhibition [6],Activity [7]
CCCCCCCCCCCCCCCC(=O)OC[C@H](COP(=O)(O)O[C@@H]1[C@H](O[C@H]2O[C@H](CO)[C@@H](O)[C@H](O)[C@@H]2O)[C@H](O)[C@@H](O)[C@H](O)[C@H]1O[C@H]1O[C@H](CO)[C@@H](O)[C@H](O)[C@@H]1O)OC(=O)CCCCCCCCCCCCCCC,Dose-dependent effect,Active,Active,817,40.2,Non-toxic,inactive,,
CCCCCCCCCCCCCCCCOC[C@H](COP(=O)(O)O[C@@H]1[C@H](O[C@H]2O[C@H](CO)[C@@H](O)[C@H](O)[C@@H]2O)[C@H](O)[C@@H](O)[C@H](O)[C@H]1O[C@H]1O[C@H](CO)[C@@H](O)[C@H](O)[C@@H]1O)OCCCCCCCCCCCCCCCC,,,,494,23.3,Non-toxic,,,
CCCCCCCCCCCCCCCC(=O)OC[C@H](COP(=O)(O)OC(CO[C@H]1O[C@H](CO)[C@@H](O)[C@H](O)[C@@H]1O)CO[C@H]1O[C@H](CO)[C@@H](O)[C@H](O)[C@@H]1O)OC(=O)CCCCCCCCCCCCCCC,,,,143,12.9,Non-toxic,,,
CCCCCCCCCCCCCCCCOC[C@H](COP(=O)(O)O[C@@H]1[C@H](O[C@H]2O[C@H](CO)[C@@H](O)[C@H](O)[C@@H]2O)[C@H](O)[C@@H](O)[C@H](O)[C@H]1O[C@H]1O[C@H](CO)[C@@H](O)[C@H](O)[C@@H]1O)OC(=O)CCCCCCCCCCCCCCC,,,,1130,28.8,Non-toxic,,,
CCCCCCCCCCCCCCCCO[C@H](COC(=O)CCCCCCCCCCCCCCC)COP(=O)(O)O[C@@H]1[C@H](O[C@H]2O[C@H](CO)[C@@H](O)[C@H](O)[C@@H]2O)[C@H](O)[C@@H](O)[C@H](O)[C@H]1O[C@H]1O[C@H](CO)[C@@H](O)[C@H](O)[C@@H]1O,,,,1460,30.3,Non-toxic,,Dose-dependent effect,
CCCCCCCCCCCCCCCCO[C@H](COC(=O)CCCCCCCCCCCCCCC)COP(=O)(O)OC(CO[C@H]1O[C@H](CO)[C@@H](O)[C@H](O)[C@@H]1O)CO[C@H]1O[C@H](CO)[C@@H](O)[C@H](O)[C@@H]1O,,,,923,42.8,Non-toxic,,,
CCCCCCCCCCCCCCCC(=O)N[C@H](COC(=O)CCCCCCCCCCCCCCC)COP(=O)(O)O[C@@H]1[C@H](O[C@H]2O[C@H](CO)[C@@H](O)[C@H](O)[C@@H]2O)[C@H](O)[C@@H](O)[C@H](O)[C@H]1O[C@H]1O[C@H](CO)[C@@H](O)[C@H](O)[C@@H]1O,,,,664,22.7,Non-toxic,,,
CCCCCCCCCCCCCCCCO[C@H](COC(=O)CCCCCCCCCCCCCCC)COP(=O)(O)O[C@@H]1[C@H](O[C@H]2O[C@H](COC(=O)CCCCCCCCCCCCCCC)[C@@H](O)[C@H](O)[C@@H]2O)[C@H](O)[C@@H](O)[C@H](O)[C@H]1O[C@H]1O[C@H](CO)[C@@H](O)[C@H](O)[C@@H]1O,,,,275,,Non-toxic,,,Active
